Bioassay records as filed in PubChem BioAssay.
Wee1 degr inh – human Wee1 degradation inhibition, primary screen. P30291. HeLa Luc-Wee1K328M stability, luciferase luminescence; 100% = proteasome inhibitor MG132 effect. reporter increase, % at 5 µM. hit rate 1.2% among 220,000;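 active = activation above the mean of all tested compounds plus 3 SD, set per screening run, cut at about 8.8% in these data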;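 also: cells exposed to compound for 20 h before luminescence read; 0% = DMSO alone and 100% = MG132 at 30 µM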
Target sequence (P30291 whole entry K328M): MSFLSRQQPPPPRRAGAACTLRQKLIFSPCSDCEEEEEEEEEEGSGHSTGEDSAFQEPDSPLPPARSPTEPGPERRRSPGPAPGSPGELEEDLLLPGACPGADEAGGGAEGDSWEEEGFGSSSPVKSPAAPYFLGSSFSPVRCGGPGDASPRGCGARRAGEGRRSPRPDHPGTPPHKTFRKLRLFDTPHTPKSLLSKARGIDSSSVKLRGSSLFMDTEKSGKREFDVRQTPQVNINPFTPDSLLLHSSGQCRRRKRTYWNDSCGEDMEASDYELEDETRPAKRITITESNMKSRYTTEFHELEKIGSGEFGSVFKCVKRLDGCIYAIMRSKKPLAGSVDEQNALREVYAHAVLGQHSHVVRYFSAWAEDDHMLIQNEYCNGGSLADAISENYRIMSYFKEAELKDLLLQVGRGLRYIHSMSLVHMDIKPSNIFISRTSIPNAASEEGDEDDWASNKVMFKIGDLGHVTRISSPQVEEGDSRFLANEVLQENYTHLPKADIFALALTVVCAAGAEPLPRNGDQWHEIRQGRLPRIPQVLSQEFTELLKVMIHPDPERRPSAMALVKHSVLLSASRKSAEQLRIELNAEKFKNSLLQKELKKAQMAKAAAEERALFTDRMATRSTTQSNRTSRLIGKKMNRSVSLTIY
PKD1 kinase inh – blocks activity of human protein kinase D1; PKD1 kinase fluorescence polarization assay; Q15139; inhibition, % (concentration not given with the values); hit rate 0.056% among 200,000
CHOP inh – inhibitors of CHOP induction in ER stress response; inhibition, % at 10 µM; AID 2732; CHO-K1 CHOP-promoter luciferase, tunicamycin-induced, 15-18 h; hit rate 3.8% among 220,000;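 active = compounds that reduced the stress-induced luciferase reporter signal by more than about 70% of percent inhibition, limit read from the data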;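 also: 0% = tunicamycin plus vehicle and 100% = wells without tunicamycin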
Lmaj promast – reduces viability of Leishmania major promastigotes. resazurin fluorescence viability. inhibition, % at 10 µM. hit rate 9% among 200,000. AID 1063;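 also: promastigotes grown with compound for 44 hours at 28 °C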
Rad51 HR inh – blocks human Rad51 in homologous recombination; AID 1385; hit rate 0.085% among 200,000; hRad51 DNA strand exchange, fluorescence dequenching; Q06609; inhibition, % at 10 µM;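 active = inhibition above 40% at the single screening dose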;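 also: 0% = DMSO control wells and 100% = blanks with heterologous ssDNA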
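Test system – preformed human Rad51 ssDNA filaments · Reagent – Donor/quencher-labelled 47-bp dsDNA substrate · Incubation – 37 °C 15-min filament assembly, 30-min compound preincubation, 15-min exchange · Signal – FRET fluorescence dequenching, excitation 485 nm, emission 520 nm · Read-out – percent inhibition from fluorescence, normalised to plate control and blank means · Benchmarks – plate control and blank wells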
Arbovirus inh – arbovirus infection inhibition. arbovirus infection cell-based antiviral screen. inhibition, % at 10 µM. hit rate 0.37% among 200,000. AID 1251; in the data active = inhibition above about 30%
Numbers without * were called inactive; . = not tested or not shown. Hits are enriched below; roughly 12% of the tested compounds scored in any of these assays. Rule as the data show it, unless noted: active = inhibition above about 50%; inactive = the rest.

SMILES	Wee1 degr inh	PKD1 kinase inh	CHOP inh	Lmaj promast	Rad51 HR inh	Arbovirus inh
CCOC(=O)c1ccc(N=Cc2c(O)n(-c3ccccc3F)c(=S)[nH]c2=O)cc1	0	4	42	61*	7	-7
CCCCn1c(=O)c(C(=O)Nc2ccccc2S(N)(=O)=O)c(O)c2ccccc21	-1	-11	77*	-6	-4	-14
CC1CCCCN1C(=O)c1ccc(N2CC3CC(C2)c2cccc(=O)n2C3)c([N+](=O)[O-])c1 (centres undefined)	-2	-7	3	65*	2	-4
O=C(c1ccccc1)C(CN1CCCC1)c1ccccc1 (centres undefined)	-2	2	24	100*	.	-38
CCOC(=O)C(=CNc1ccc(C(O)(C(=O)OCC)C(F)(F)F)cc1C)C(=O)OCC (centres undefined)	0	4	90*	55*	7	4
CN1CCN(c2ccc(S(=O)(=O)C(F)(F)F)cc2[N+](=O)[O-])CC1	4	-1	11	51*	0	-1
NC(Cn1oc(=O)[nH]c1=O)C(=O)O (centres undefined)	.	.	-1	.	.	.
O=C1NC(=O)C(=Cc2ccc3c(c2)OCO3)C(=O)N1	9.1*	-5	4	-7	-2	12
Cc1ccc(-n2cc(CNC(C)Cc3cnccn3)c(-c3cccc(C)c3)n2)cc1 (centres undefined)	5	1	35	65*	21	-13
CN1CCN(c2ccc([N+](=O)[O-])c3no[n+]([O-])c23)CC1	1	.	107*	.	-110	.
CN1CCC(C)(O)C2CCCCC21 (centres undefined)	-4	-4	5	-1	-1	6
CN1CCN(c2ncnc3ccc(Br)cc23)CC1	0	1	43	4	0	7
CCC(=Nc1ccc2c(c1)CCC2)c1c(O)n(-c2ccc(OC)cc2)c(=O)[nH]c1=O	-3	.	53	.	4	.
Cc1ccc(N)c(C(=O)c2ccc(Br)cc2)c1	9.9*	0	42	4	8	-8
COc1ccc2nc(NC3=NCCN3)sc2c1	2	2	16	1	10	-4
c1cc2n(c1)-c1c(ccc3c1OCO3)CNC2c1ccc2c(c1)OCO2 (centres undefined)	0	-1	3	14	6	-12
Cn1cccc1/C=C1\C(=O)NC(=O)N(Cc2ccco2)C1=O	0	0	-30	3	-4	2
CCCCn1c(=O)c(C(=O)Nc2ccccc2)c(O)c2ccccc21	-1	4	35	4	-4	-29
CCCCN1C(=O)NC(=O)C2(Cc3c(nc4c(C)cccn4c3=O)N3CCc4ccccc4C32)C1=O (centres undefined)	1	-4	65	96*	.	-25
CSCc1nnc2n1-c1ccc(Cl)cc1C(c1ccccc1)=NC2	1	-1	3	94*	9	-10
CCCCCn1c(=O)c(C(=O)Nc2nc(CC(=O)OCC)cs2)c(O)c2ccccc21	1	0	92*	90*	-2	16
O=C1CCCN1CC#CCN1CCCC1	3	.	21	.	-8	.
COc1ccc(C(=O)Oc2cccc3cccnc23)cc1S(=O)(=O)N1CCOCC1	-3	3	-2	98*	-8	1
CN1CCN(/N=C/c2c(O)n(Cc3ccc(F)cc3)c(=O)[nH]c2=O)CC1	-1	.	-1	.	-1	.
CCCCN1C(=O)NC(=O)C2(Cc3c(nc4ccccn4c3=O)N3CCc4ccccc4C32)C1=O (centres undefined)	-1	-12	31	89*	9	8
SMILES	Wee1 degr inh	PKD1 kinase inh	CHOP inh	Lmaj promast	Rad51 HR inh	Arbovirus inh
C/C=C1/CC(C)C(C)(O)C(=O)OCC2CCN3CCC(OC1=O)C23 (centres undefined)	2	5	4	-4	0	1
CC(=NCCO)c1c(O)n(C2CCCCC2)c(=O)[nH]c1=O	2	-12	-5	-3	1	12
CS(=N)(=O)CC[C@H](N)C(=O)O (some centres undefined)	.	.	-6	.	.	.
CCc1ccc(N2C(=O)NC(=O)C(CCc3ccncc3)(CCc3ccncc3)C2=O)cc1	2	0	14	-7	2	-4
CCOC(=O)c1ccc(N=Cc2c(O)n(-c3ccc(OC)cc3)c(=S)[nH]c2=O)cc1	-4	0	-5	-2	-16	-7
O=C(Nc1ccc(Cl)cc1C(=O)c1ccccc1)c1ccccc1	1	-14	53	69*	.	-2
COc1ccc(C2NCc3ccc4c(c3-n3cccc32)OCO4)cc1O (centres undefined)	1	8	.	74*	4	-8
O=C(N/N=C/c1c(O)n(-c2ccccc2)c(=O)[nH]c1=O)c1ccncc1	-1	6	1	91*	-14	7
Cc1ccccc1OP(N)(=O)Oc1ccccc1C	0	-10	13	-5	1	1
Cc1ccc(C(=O)N[C@@H](C)CN2C3=NC[C@@H](Cc4ccccc4)N3C[C@H]2Cc2ccc(O)cc2)cc1Br	1	-5	-6	52*	-4	-21
CCOc1ccccc1-n1c(O)c(C=NCCCn2ccnc2)c(=O)[nH]c1=O	4	.	-9	.	1	.
O=C(COc1ccc(Br)cc1)N1CCN(C2CCCC2)CC1	-2	-10	-26	93*	10	4
CN1c2ccc([N+](=O)[O-])cc2CC2(C(=O)NC(=O)N(c3ccc(Br)cc3)C2=O)C1c1ccccc1 (centres undefined)	-1	2	52	75*	-8	17
O=C(COc1ccccc1)N1CCN(C2CC3CCC2C3)CC1 (centres undefined)	4	-5	23	72*	-6	-1
Fc1ccccc1CCNCc1cccc2ccccc12	1	-10	30	77*	2	4
CCn1c(O)c(C=Nc2ccc(S(N)(=O)=O)cc2)c(=O)[nH]c1=S	-2	-14	48	56*	-7	3
NC1CC1c1ccccc1 (centres undefined)	.	.	0	.	.	.
COc1cc2c(cc1OC)C(C(=O)N(C)C1CCCCC1)C1CCCCN1C2=O (centres undefined)	5	-6	-7	59*	3	4
Cc1ccc2cc(C=C(C#N)C#N)c(Cl)nc2c1	1	-8	60	23	-12	-7
CN1C(=O)/C(=C/C=C/c2ccco2)C(=O)NC1=S	3	.	3	.	-110	.
CC(=O)N1CCN(c2ccc([N+](=O)[O-])cc2C=C2C(=O)NC(=O)NC2=O)CC1	6	-8	-4	-2	-8	1
O=c1[nH]c(=O)n(-c2cccc3ccccc23)c(O)c1/C=N/N1CCCCCC1	-2	.	8	.	11	.
CCCC(=O)OCC[N+](C)(C)C	9.4*	-12	8	-5	-1	0
C=CCN1C(=O)/C(=C/c2cc(C)n(-c3cccnc3)c2C)C(=O)NC1=S	2	-11	-58	99*	-11	2
